Assay results collected from several papers.
Protocols differ between the studies behind these lines.
Cell line: HT-29

SMILES | test | conditions | IC50
COc1ccc2c(c1)/C(=N/NC(=O)c1cc3ccccc3[nH]1)C(=O)N2C | cell growth or viability |  | 5.73 µM
O=C(O)/C=C/c1ccc(O)cc1 | cell growth or viability, MTT |  | > 50 µM
COc1c2c(cc3c1OCO3)[C@]13C=C[C@H](OC)C[C@H]1N(C2)C[C@H]3OC(=O)c1cccc(C)c1 | cell growth or viability, WST-1 |  | > 10 µM
COc1ccc2c(c1)/C(=N/NC(=O)c1cc3ccccc3[nH]1)C(=O)N2 | cell growth or viability |  | > 30 µM
O=c1cc(CO)occ1[O-].[Cl-].[W+4].c1cc[cH-]c1.c1cc[cH-]c1 | cell growth or viability, MTT |  | 200 µM
CN1C(=O)/C(=N\NC(=O)c2cc3ccccc3[nH]2)c2cc(Br)ccc21 | cell growth or viability |  | 3.68 µM
C#Cc1cc(Nc2nccc(Oc3ccc(NC(=O)Nc4cc(C(C)(C)C)nn4-c4ccc(C)cc4)c4ccccc34)n2)cc(C(=O)NCCOCCOCCOC)c1 | IL-8 release | 24 h | 0.0018 µM
O=C1Nc2ccc(Cl)cc2/C1=N/NC(=O)c1cc2ccccc2[nH]1 | cell growth or viability |  | > 30 µM
F[B-](F)(F)F.[Fe+3].c1cc[cH-]c1.c1cc[cH-]c1 | cell growth or viability, MTT |  | 180 µM
CC(=O)O[C@H]1C(=O)[C@@]2(C)[C@H]([C@H](OC(=O)c3ccccc3)[C@]3(O)C[C@H](OC(=O)[C@H](O)[C@@H](NC(=O)c4ccccc4)c4ccccc4)C(C)=C1C3(C)C)[C@]1(OC(C)=O)CO[C@@H]1C[C@@H]2O | cell growth or viability, fluorescence | 72 h | 0.0035 µM
O=c1[nH]c(=O)n([C@H]2C[C@H](O)[C@@H](CO)O2)cc1F | cell growth or viability, SRB | 72 h | 0.056 µM
C#Cc1cccc(Nc2ncnc3cc(OCCOC)c(OCCOC)cc23)c1 | cell growth or viability, MTT |  | 0.07 µM
COc1cc(Nc2nccc(-c3cnn4nc(OC)ccc34)n2)cc(C(F)(F)F)c1 | cell growth or viability, ATP luminescence |  | 0.33 µM
COc1ccc(C(=O)O[C@@H]2CN3Cc4c(cc5c(c4OC)OCO5)[C@@]24C=C[C@H](OC)C[C@@H]34)cc1OC | cell growth or viability, WST-1 |  | > 10 µM
Cc1nc(Nc2ncc(C(=O)Nc3c(C)cccc3Cl)s2)cc(N2CCN(CCO)CC2)n1 | IL-8 release | 24 h | > 2.05 µM
NCCC(=O)Nc1ccc(-n2nc(C(F)(F)F)cc2-c2ccc3c(c2)oc2ccccc23)cc1 | cell growth or viability, MTT | 24 h | 7.2 µg/mL
CN1C(=O)/C(=N\NC(=O)c2cc3ccccc3[nH]2)c2ccccc21 | cell growth or viability |  | 12.9 µM
NCC(=O)Nc1ccc(-n2nc(C(F)(F)F)cc2-c2ccc3c(ccc4ccccc43)c2)cc1 | cell growth or viability, MTT | 24 h | 3.6 µg/mL
CC[C@H](C)C(=O)O[C@H]1C[C@@H](C)C=C2C=C[C@H](C)[C@H](CC[C@@H]3C[C@@H](O)CC(=O)O3)[C@H]21 | cell growth or viability, SRB | 72 h | 7.26 µg/mL
O=C(O)c1cc(O)c(O)c(O)c1 | cell growth or viability, MTT |  | 16.3 µM
COc1c(C)c(OC)c2c(c1C)OC(c1ccccc1)CC2=O (stereo not drawn) | cell growth or viability, SRB | 72 h | > 50 µM
CC(C)n1c(/C=C/C(O)CC(O)CC(=O)O)c(-c2ccc(F)cc2)c2ccccc21 (stereo not drawn) | cell growth or viability, SRB | 72 h | 1.67 µg/mL
CCC[C@H](Nc1nc(-c2ccc(NC(=O)NCC)c(OC)c2)ncc1C)c1cccnc1 | cell growth or viability, fluorescence | 72 h | 0.0393 µM
CC(=O)c1ccc(N=Nc2c(C(=O)O)cc(O)c(O)c2O)cc1 | cell growth or viability, MTT |  | 14.6 µM
COc1cccc(C(=O)O[C@@H]2CN3Cc4c(cc5c(c4OC)OCO5)[C@@]24C=C[C@H](OC)C[C@@H]34)c1 | cell growth or viability, WST-1 |  | > 10 µM
O=C1Nc2ccc(F)cc2/C1=N/NC(=O)c1cc2ccccc2[nH]1 | cell growth or viability |  | > 30 µM
C#C[C@@]1(O)[C@@H](CO)O[C@@H](n2ccc(N)nc2=O)[C@@H]1O | cell growth or viability, SRB | 72 h | 0.0094 µM
